Assay results as given in PMC6260803 (Angewandte Chemie (International ed. in English), 2015).
Residues, ends and D or L forms follow the SMILES beside them. *: point of attachment. X1 = O=C(CO[C@H]1O[C@H](CO)[C@@H](O)[C@H](O)[C@@H]1O)*

Legend:
griffithsin (GRFT) = griffithsin (GRFT) (Griffithsia sp., UniProt P84801); format: binding
immobilized GRFT = immobilized GRFT (Griffithsia sp., UniProt P84801); test: SPR analysis of binding to immobilized GRFT; settings: run in triplicate; for binding response to immobilized GRFT (in words): SPR sensorgrams; for dissociation rate (koff) from GRFT (in words) / association rate (kon) to GRFT (in words): SPR, immobilized GRFT
Chain of immobilized GRFT (P84801 whole entry): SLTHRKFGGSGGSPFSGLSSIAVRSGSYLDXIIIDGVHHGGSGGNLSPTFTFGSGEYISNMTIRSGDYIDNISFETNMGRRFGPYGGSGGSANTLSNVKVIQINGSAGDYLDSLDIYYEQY
Summary of the method: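 Glycopeptide high-mannose mimetics with varied mannose valency and spacing were passed over immobilized griffithsin, with a nonglycosylated peptide as negative control. Runs were in triplicate. Sensorgrams and Langmuir binding curves were generated, and association and dissociation rates were assessed from the sensorgrams.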

[1] = isothermal titration calorimetry, binding to GRFT, value ± spread

Chain of griffithsin (GRFT) (P84801 whole entry): as above

Row | Compound | stoichiometry of binding to GRFT (rounded, as stated in text) (griffithsin (GRFT); ITC) | n (stoichiometry of binding) (griffithsin (GRFT); [1]) | dissociation rate (koff) from GRFT (in words) (immobilized GRFT) | further results
1 | NC(=O)[C@H](CCCCNC(=O)[C@H](CCCCNC(=O)CNC(=O)CO[C@H]1O[C@H](CO)[C@@H](O)[C@H](O)[C@@H]1O)NC(=O)CNC(=O)CO[C@H]1O[C@H](CO)[C@@H](O)[C@H](O)[C@@H]1O)NC(=O)[C@H](CCCCNC(=O)CNC(=O)CO[C@H]1O[C@H](CO)[C@@H](O)[C@H](O)[C@@H]1O)NC(=O)CNC(=O)CO[C@H]1O[C@H](CO)[C@@H](O)[C@H](O)[C@@H]1O [Compound 12] | 1 | 1.08 ± 0.08 | – | Kd lower compared to glycopeptides 10 and 11 (griffithsin (GRFT); ITC, Kd of 12 versus 10 and 11): approximately 30 fold
2 | chitobiose [reference compound] | – | – | – | binding response to immobilized GRFT (in words) (immobilized GRFT): Negligible binding
3 | CC(=O)N[C@@H](CCCCNC(=O)CO[C@H]1O[C@H](CO)[C@@H](O)[C@H](O)[C@@H]1O)C(=O)NCC(=O)N[C@@H](CCCCNC(=O)CO[C@H]1O[C@H](CO)[C@@H](O)[C@H](O)[C@@H]1O)C(N)=O [Compound 1] | – | 1.56 ± 0.01 | – | binding response to immobilized GRFT (in words) (immobilized GRFT): weakest response of any of the glycopeptides
4 | CC(=O)N[C@@H](CCCNC(=O)CO[C@H]1O[C@H](CO)[C@@H](O)[C@H](O)[C@@H]1O)C(=O)N[C@@H](CCCNC(=O)CO[C@H]1O[C@H](CO)[C@@H](O)[C@H](O)[C@@H]1O)C(=O)N[C@@H](CCCNC(=O)CO[C@H]1O[C@H](CO)[C@@H](O)[C@H](O)[C@@H]1O)C(N)=O [Compound 7] | 1 | 0.94 ± 0.19 | – | –
5 | CC(=O)N[C@@H](CCCCNC(=O)CO[C@H]1O[C@H](CO)[C@@H](O)[C@H](O)[C@@H]1O)C(=O)NCC(=O)NCC(=O)N[C@@H](CCCCNC(=O)CO[C@H]1O[C@H](CO)[C@@H](O)[C@H](O)[C@@H]1O)C(=O)NCC(=O)NCC(=O)N[C@@H](CCCCNC(=O)CO[C@H]1O[C@H](CO)[C@@H](O)[C@H](O)[C@@H]1O)C(N)=O [Compound 5] (Ac-K(X1)GGK(X1)GGK(X1)-NH2; N-terminus and C-terminus assumed) | – | 1.16 ± 0.25 | – | –
6 | pentamannoside [reference compound] | – | – | – | binding response to immobilized GRFT (in words) (immobilized GRFT): Negligible binding
7 | CC(=O)N[C@@H](CCCCNC(=O)CO[C@H]1O[C@H](CO)[C@@H](O)[C@H](O)[C@@H]1O)C(=O)NCC(=O)N[C@@H](CCCCNC(=O)CO[C@H]1O[C@H](CO)[C@@H](O)[C@H](O)[C@@H]1O)C(=O)NCC(=O)N[C@@H](CCCCNC(=O)CO[C@H]1O[C@H](CO)[C@@H](O)[C@H](O)[C@@H]1O)C(=O)NCC(=O)N[C@@H](CCCCNC(=O)CO[C@H]1O[C@H](CO)[C@@H](O)[C@H](O)[C@@H]1O)C(=O)NCC(=O)N[C@@H](CCCCNC(=O)CO[C@H]1O[C@H](CO)[C@@H](O)[C@H](O)[C@@H]1O)C(=O)NCC(=O)N[C@@H](CCCCNC(=O)CO[C@H]1O[C@H](CO)[C@@H](O)[C@H](O)[C@@H]1O)C(N)=O [Compound 4] | 0.5 | 0.52 ± 0.05 | significantly slower rate than Km3G1 and Km4G1 | –
8 | CC(=O)N[C@@H]1[C@@H](O)[C@H](O[C@@H]2O[C@H](CO)[C@@H](O[C@@H]3O[C@H](CO[C@H]4O[C@H](CO[C@H]5O[C@H](CO)[C@@H](O)[C@H](O)[C@@H]5O[C@H]5O[C@H](CO)[C@@H](O)[C@H](O)[C@@H]5O)[C@@H](O)[C@H](O[C@H]5O[C@H](CO)[C@@H](O)[C@H](O)[C@@H]5O[C@H]5O[C@H](CO)[C@@H](O)[C@H](O)[C@@H]5O)[C@@H]4O)[C@@H](O)[C@H](O[C@H]4O[C@H](CO)[C@@H](O)[C@H](O)[C@@H]4O[C@H]4O[C@H](CO)[C@@H](O)[C@H](O)[C@@H]4O[C@H]4O[C@H](CO)[C@@H](O)[C@H](O)[C@@H]4O)[C@@H]3O)[C@H](O)[C@H]2NC(C)=O)[C@@H](CO)O[C@H]1NC(=O)C[C@H](N)C(=O)O [Compound 14, Man9GlcNAc2Asn, reference compound] | – | 1.39 ± 0.12 | slower koff rate than nonamannoside 13 | Kd (griffithsin (GRFT); [1]): 0.54 ± 0.27 µM
9 | NC(=O)[C@H](CCCCNC(=O)[C@H](CCCCNC(=O)CO[C@H]1O[C@H](CO)[C@@H](O)[C@H](O)[C@@H]1O)NC(=O)CO[C@H]1O[C@H](CO)[C@@H](O)[C@H](O)[C@@H]1O)NC(=O)[C@H](CCCCNC(=O)CO[C@H]1O[C@H](CO)[C@@H](O)[C@H](O)[C@@H]1O)NC(=O)CO[C@H]1O[C@H](CO)[C@@H](O)[C@H](O)[C@@H]1O [Compound 10] | 2 | 1.96 ± 0.09 | very slow koff rates | association rate (kon) to GRFT (in words) (immobilized GRFT): slower kon rates
10 | NC(=O)[C@H](CCCCNC(=O)CNC(=O)[C@H](CCCCNC(=O)CO[C@H]1O[C@H](CO)[C@@H](O)[C@H](O)[C@@H]1O)NC(=O)CO[C@H]1O[C@H](CO)[C@@H](O)[C@H](O)[C@@H]1O)NC(=O)CNC(=O)[C@H](CCCCNC(=O)CO[C@H]1O[C@H](CO)[C@@H](O)[C@H](O)[C@@H]1O)NC(=O)CO[C@H]1O[C@H](CO)[C@@H](O)[C@H](O)[C@@H]1O [Compound 11] | 1.5 | 1.45 ± 0.12 | very slow koff rates | association rate (kon) to GRFT (in words) (immobilized GRFT): slower kon rates
11 | CC(=O)N[C@@H](CCCCNC(=O)CO[C@H]1O[C@H](CO)[C@@H](O)[C@H](O)[C@@H]1O)C(=O)NCC(=O)N[C@@H](CCCCNC(=O)CO[C@H]1O[C@H](CO)[C@@H](O)[C@H](O)[C@@H]1O)C(=O)NCC(=O)N[C@@H](CCCCNC(=O)CO[C@H]1O[C@H](CO)[C@@H](O)[C@H](O)[C@@H]1O)C(N)=O [Compound 2] | 1 | 0.96 ± 0.24 | – | –
12 | CC(=O)N[C@@H](CCCCNC(=O)CO[C@H]1O[C@H](CO)[C@@H](O)[C@H](O)[C@@H]1O)C(=O)N[C@@H](CCCCNC(=O)CO[C@H]1O[C@H](CO)[C@@H](O)[C@H](O)[C@@H]1O)C(=O)N[C@@H](CCCCNC(=O)CO[C@H]1O[C@H](CO)[C@@H](O)[C@H](O)[C@@H]1O)C(N)=O [Compound 6] | – | 0.98 ± 0.11 | – | –
13 | CC(=O)N[C@@H](CCCCNC(=O)CO[C@H]1O[C@H](CO)[C@@H](O)[C@H](O)[C@@H]1O)C(=O)NCC(=O)N[C@@H](CCCCNC(=O)CO[C@H]1O[C@H](CO)[C@@H](O)[C@H](O)[C@@H]1O)C(=O)NCC(=O)N[C@@H](CCCCNC(=O)CO[C@H]1O[C@H](CO)[C@@H](O)[C@H](O)[C@@H]1O)C(=O)NCC(=O)N[C@@H](CCCCNC(=O)CO[C@H]1O[C@H](CO)[C@@H](O)[C@H](O)[C@@H]1O)C(N)=O [Compound 3] | – | 0.68 ± 0.03 | – | –
14 | CC(=O)N[C@@H](CNC(=O)CO[C@H]1O[C@H](CO)[C@@H](O)[C@H](O)[C@@H]1O)C(=O)N[C@@H](CNC(=O)CO[C@H]1O[C@H](CO)[C@@H](O)[C@H](O)[C@@H]1O)C(=O)N[C@@H](CNC(=O)CO[C@H]1O[C@H](CO)[C@@H](O)[C@H](O)[C@@H]1O)C(N)=O [Compound 8] | 1.5 | 1.38 ± 0.17 | by far the slowest dissociation rate | –
